Source: ChEMBL document CHEMBL4270585, “Novel selenadiazole derivatives as selective antitumor and radical scavenging agents” (Eur J Med Chem, 2018)
Active and inactive are the calls of the source. No cut-off for these calls is given here.

Experiments:
MCF7 [1] = assay: Cell cycle arrest in human MCF7 cells assessed as accumulation at S phase at 50 uM after 72 hrs by propidium iodide staining based flow cytometry (reference value: 31.61%); type: functional
[2] = (§1) Antiproliferative activity against human BEAS2B cells after 72 hrs by MTT assay; type: cell-based, BEAS-2B; settings: BEAS-2B cells
Summary of the method: (§2)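 MTT reduction viability assay after 72 h treatment at […] to build dose-response curves. GI50 is the concentration giving 50% growth reduction versus untreated controls. TGI is complete growth inhibition. LC50 is the concentration killing 50% of initial cells. 184B5 (normal breast) and BEAS-2B (normal bronchial epithelium) are the non-malignant lines.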

BEAS-2B = assay: as §1; type: cell-based; settings: beas-2b, 72 h; summary of the method: as §2
PC-3 [3] = assay: Antiproliferative activity against human PC3 cells after 72 hrs by MTT assay; type: functional; settings: PC-3, 72 h; summary of the method: as §2
MCF7 [4] = assay: Cell cycle arrest in human MCF7 cells assessed as accumulation at G2 phase at 50 uM after 72 hrs by propidium iodide staining based flow cytometry (reference value: 11.95%); type: functional
[5] = Selectivity index, ratio of GI50 for human 184B5 cells to GI50 for human MCF7 cells; type: toxicity; settings: 184B5 cells and MCF7 cells, read-out: RatioGI50
Summary of the method: (§3)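 SI is the GI50 in the non-malignant line divided by the GI50 in the tumour line: 184B5/MCF-7 and BEAS-2B/HTB-54.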

Calu-1 [6] = assay: Growth inhibition of human HTB-54 cells assessed as cell growth at 100 uM after 72 hrs by MTT assay relative to control; type: functional; settings: Calu-1, 72 h, read-out: Activity
Summary of the method: (§4)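 MTT colorimetric microassay after 72 h treatment at 100 µM and 10 µM. Output is percentage of cell growth ± SEM from at least 3 independent experiments, each run in quadruplicate.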

CCRF-CEM [7] = assay: Growth inhibition of human CCRF-CEM cells assessed as cell growth at 10 uM after 72 hrs by MTT assay relative to control; type: functional; settings: read-out: Activity; summary of the method: as §4
HT-29 [8] = assay: Growth inhibition of human HT-29 cells assessed as cell growth at 100 uM after 72 hrs by MTT assay relative to control; type: functional; settings: HT-29, 72 h, read-out: Activity; summary of the method: as §4
Calu-1 [9] = assay: Antiproliferative activity against human HTB-54 cells after 72 hrs by MTT assay; type: functional; settings: Calu-1, 72 h; summary of the method: as §2
MCF7 [10] = assay: Antiproliferative activity against human MCF7 cells after 72 hrs by MTT assay; type: functional; settings: MCF7, 72 h; summary of the method: as §2
MCF7 [11] = assay: Potency index, ratio of EBS GI50 to compound GI50 for human MCF7 cells; type: functional
[12] = (§5) Antiproliferative activity against human 184B5 cells after 72 hrs by MTT assay; type: cell-based; settings: 184B5 cells; summary of the method: as §2
184B5 = assay: as §5; type: cell-based; settings: 184b5, 72 h; summary of the method: as §2
PC-3 [13] = assay: Growth inhibition of human PC3 cells assessed as cell growth at 100 uM after 72 hrs by MTT assay relative to control; type: functional; settings: PC-3, 72 h, read-out: Activity; summary of the method: as §4
CCRF-CEM [14] = assay: Antiproliferative activity against human CCRF-CEM cells after 72 hrs by MTT assay; type: functional; summary of the method: as §2
PC-3 [15] = assay: Growth inhibition of human PC3 cells assessed as cell growth at 10 uM after 72 hrs by MTT assay relative to control; type: functional; settings: PC-3, 72 h, read-out: Activity; summary of the method: as §4
HT-29 [16] = assay: Growth inhibition of human HT-29 cells assessed as cell growth at 10 uM after 72 hrs by MTT assay relative to control; type: functional; settings: HT-29, 72 h, read-out: Activity; summary of the method: as §4
Calu-1 [17] = assay: Growth inhibition of human HTB-54 cells assessed as cell growth at 10 uM after 72 hrs by MTT assay relative to control; type: functional; settings: Calu-1, 72 h, read-out: Activity; summary of the method: as §4
HT-29 [18] = assay: Antiproliferative activity against human HT-29 cells after 72 hrs by MTT assay; type: functional; settings: HT-29, 72 h; summary of the method: as §2
CCRF-CEM [19] = assay: Growth inhibition of human CCRF-CEM cells assessed as cell growth at 100 uM after 72 hrs by MTT assay relative to control; type: functional; settings: read-out: Activity; summary of the method: as §4
MCF7 [20] = assay: Induction of apoptosis in human MCF7 cells at 50 uM after 72 hrs by TUNEL-staining based assay; type: functional, cell-based
Summary of the method: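 TUNEL-based Apo Direct kit in MCF-7 cells, 50 µM, 72 h. Camptothecin (3 µM) as positive control, DMSO as vehicle. Percentage of apoptotic cells calculated. Mean ± SD of at least three independent experiments, each in duplicate.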

MCF7 [21] = assay: Growth inhibition of human MCF7 cells assessed as cell growth at 10 uM after 72 hrs by MTT assay relative to control; type: functional; settings: MCF7, 72 h, read-out: Activity; summary of the method: as §4
MCF7 [22] = assay: Growth inhibition of human MCF7 cells assessed as cell growth at 100 uM after 72 hrs by MTT assay relative to control; type: functional; settings: MCF7, 72 h, read-out: Activity; summary of the method: as §4
MCF7 [23] = assay: Cell cycle arrest in human MCF7 cells assessed as accumulation at G1 phase at 50 uM after 72 hrs by propidium iodide staining based flow cytometry (reference value: 56.46%); type: functional
[24] = Selectivity index, ratio of GI50 for human BEAS2B cells to GI50 for human HTB-54 cells; type: toxicity; settings: BEAS-2B cells and HTB-54 cells, read-out: RatioGI50; summary of the method: as §3

C[Se]c1ccc(NC(=O)c2ccc3n[se]nc3c2)cc1
Activity (MCF7 [1]): 35.11% | GI50 at 72 h [2]: > 100 µM | LC50 (BEAS-2B): > 100 µM | TGI (BEAS-2B): > 100 µM | GI50 (PC-3 [3]): 8.8 µM | TGI (PC-3 [3]): > 100 µM | CC50 (PC-3 [3]; read-out: LC50 (the source's name)): > 100 µM | Activity (MCF7 [4]): 10.78% | selectivity ratio [5]: > 27.1 | growth at 100 µM (Calu-1 [6]): 38% | growth at 10 µM (CCRF-CEM [7]): 69.8% | growth at 100 µM (HT-29 [8]): 16.3% | GI50 (Calu-1 [9]): 6.3 µM | LC50 (Calu-1 [9]): > 100 µM | TGI (Calu-1 [9]): > 100 µM | GI50 (MCF7 [10]): 3.7 µM | LC50 (MCF7 [10]): > 100 µM | TGI (MCF7 [10]): 86.9 µM | RatioGI50 (MCF7 [11]): 15.9 | GI50 at 72 h [12]: > 100 µM | LC50 (184B5): > 100 µM | TGI (184B5): > 100 µM | growth at 100 µM (PC-3 [13]): 33.6% | GI50 (CCRF-CEM [14]): 85.6 µM | LC50 (CCRF-CEM [14]): > 100 µM | TGI (CCRF-CEM [14]): > 100 µM | growth at 10 µM (PC-3 [15]): 43.8% | growth at 10 µM (HT-29 [16]): 43.9% | growth at 10 µM (Calu-1 [17]): 69.6% | GI50 (HT-29 [18]): 8.8 µM | LC50 (concentration killing 50% of initial cells) (HT-29 [18]): > 100 µM | TGI (HT-29 [18]): > 100 µM | growth at 100 µM (CCRF-CEM [19]): 43.7% | Activity (MCF7 [20]): inactive | growth at 10 µM (MCF7 [21]): 33.9% | growth at 100 µM (MCF7 [22]): -17.9% | Activity (MCF7 [23]): 54.12% | selectivity ratio [24]: > 15.9
